Source: article PMC3400539 (Journal of Computer-Aided Molecular Design, 2011)
Like-named read-outs stand apart in the source and are kept apart here.

Key:
[1] = test system: BRCA1(BRCT) (six his-tagged, amino acids 1646–1859); settings: cited from earlier work; for ΔGexp (binding free energy): Table 1; for ΔG (Exp): Table 2, brackets = error of the mean
[2] = test system: BRCA1(BRCT) (six his-tagged, amino acids 1646–1859); test: Isothermal titration calorimetry; type: binding
Method in brief: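 His6-BRCA1 BRCT (aa 1646–1859) was expressed in E. coli BL21(DE3) RIL (1 mM IPTG), Ni-affinity purified, and dialysed into 50 mM KH2PO4 pH 7.2. Peptides were quantified by amino acid analysis, freeze-dried and redissolved in the same buffer. At 25°C, 100–900 µM peptide was titrated into 10–30 µM protein: 3 µL, then 29 × 10 µL, 3 min apart, 307 rpm. Peptide-into-buffer heats were subtracted and the data integrated.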

[3] = isothermal calorimetric data, ref [9]

Row | Substance | ΔGexp (binding free energy) ([1]; T1–T4, ref [9]) | ΔG (Exp) ([1]; ref [9]) | other results
1 | Ac-EPTF-CONH2 [Peptide T4] | No binding | no binding | binding to BRCA1(BRCT) found experimentally ([1]; in words, ref [9]): does not bind
2 | Ac-Nap-pSPTF-CONH2 [Peptide P7] | – | – | ΔΔG, increase in binding affinity compared to T1 ([2]; P7 vs T1, ITC): 0.3 kcal/mol; ΔG (Exp) ([2]; Table 2, brackets = error of the mean, ITC, 25°C, 50 mM KH2PO4 pH = 7.2): −7.8 (0.1) kcal/mol
3 | Ac-pSATF-CONH2 [Peptide T2] | -6.7 kcal/mol | −6.7 (0.3) kcal/mol | –
4 | Ac-pSPAF-CONH2 [Peptide T3] | -5.9 kcal/mol | −5.9 (0.2) kcal/mol | loss in binding affinity caused by Thr→Ala mutation (vs T1) [1, 3]: 1.6 kcal/mol
5 | Ac-pSPTF-CONH2 [Peptide T1] | -7.5 kcal/mol | −7.5 (0.2) kcal/mol | –
6 | Ac-pSPVF-CONH2 [Peptide T5] | – | – | ΔGexp (binding free energy) ([1]; T5, ref [18]): -7.8 kcal/mol; ΔG (Exp) ([1]; ref [18]): −7.8 (0.1) kcal/mol; enhancement of binding by Val mutation (vs T1) [1, 3]: 0.3 kcal/mol; binding affinity compared with T1 (in words) ([1]; isothermal calorimetric study, ref [18]): practically the same binding affinity
